Measured values: ChEMBL document CHEMBL1938334, “Quinoline tricyclic derivatives. Design, synthesis and evaluation of the antiviral activity of three new classes of RNA-dependent RNA polymerase inhibitors” (Bioorg Med Chem, 2011)

tested on: Human orthopneumovirus; assay: Antiviral activity against Human respiratory syncytial virus A2 infected in african green monkey Vero 76 cells assessed as reduction of virus-induced plaque formation after 5 days using crystal violet staining; type: functional, organism-based; details: 120 h

| SMILES | EC50 [µM] |
| --- | --- |
| O=c1[nH]c2cc3cccnc3c(Cl)c2nc1Cc1ccccc1 | > 88 |

tested on: Human immunodeficiency virus 1; assay: Antiviral activity against HIV1 3B infected in human MT4 cells assessed as inhibition of virus-induced cytopathogenicity after 4 days by MTT assay; type: functional, organism-based; details: Human immunodeficiency virus 1, 3B, MT4, 96 h
Outline: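 MT-4 cells (1×10^4 per well) were infected with HIV-1 IIIB at 100 CCID50, m.o.i. 0.01, together with serial compound dilutions. Viability was read by MTT after 4 days at 37 °C. EC50 was taken by linear regression versus untreated controls. Mean of three determinations.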

| SMILES | EC50 [µM] |
| --- | --- |
| O=c1[nH]c2cc3cccnc3c(Cl)c2nc1Cc1ccccc1 | > 15 |

tested on: CCRF-SB; assay: Cytotoxicity against human CCRF-SB cells after 96 hrs by MTT assay; type: functional; details: not given
Outline: (§1)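 Cells were seeded at 1×10^5 cells/mL: leukaemia/lymphoma lines in RPMI-1640, solid tumour and fibroblast lines in specific media, all with 10% FCS. Serial compound dilutions were applied for 96 h at 37 °C, 5% CO2, under conditions allowing controls at least three rounds of multiplication. Viability was read by MTT. CC50 by linear regression. Mean of three determinations.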

| SMILES | CC50 [µM] |
| --- | --- |
| O=c1[nH]c2cc3cccnc3c(Cl)c2nc1Cc1ccccc1 | 25 |

tested on: DU-145; assay: Cytotoxicity against human DU145 cells after 96 hrs by MTT assay; type: functional; details: DU-145, 96 h; outline: as §1

| SMILES | CC50 [µM] |
| --- | --- |
| O=c1[nH]c2cc3cccnc3c(Cl)c2nc1Cc1ccccc1 | ≥ 100 |

tested on: not listed separately; assay: Inhibition of HCV1b BK 6xHis-tagged recombinant NS5B Cdelta 21 RNA dependent RNA polymerase expressed in Escherichia coli (DE3) using GTP as substrate preincubated for 30 mins before substrate addition measured after 120 mins by fluorescence assay; parameters: species or system Hepatitis C virus (isolate BK); details: not given
Outline: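 His-tagged NS5B (BVDV C-terminal Δ24; HCV1b Δ21) from E. coli Rosetta 2(DE3)pLysS, Ni-NTA purified, 500–600 ng per 20 μL. The template was poly(rC) 10 μg/mL and the primer oligo(rG)12 0.1 μg/mL, with GTP 80 μM. Buffer: 20 mM Tris pH 7.0, 0.5 mM MnCl2 or 5 mM MgCl2, 5% DMSO. Enzyme/drug 30 min at RT, then GTP added; 120 min at 37 °C (BVDV) or 25 °C (HCV). Read-out was dsRNA dye fluorescence (ex 480/em 520). IC50 from dose–response fits.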

| SMILES | IC50 [µM] |
| --- | --- |
| O=c1[nH]c2cc3cccnc3c(Cl)c2nc1Cc1ccccc1 | > 10 |

tested on: WIL2-NS; assay: Cytotoxicity against human WIL2-NS cells after 96 hrs by MTT assay; type: functional; details: not given; outline: as §1

| SMILES | CC50 [µM] |
| --- | --- |
| O=c1[nH]c2cc3cccnc3c(Cl)c2nc1Cc1ccccc1 | 33 |

tested on: not listed separately; assay: Cytotoxicity against human GS4.1 cells; type: cell-based; details: not given
Outline: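 Huh-7 cells carrying HCV genotype 1b subgenomic replicon, grown in D-MEM/10% FBS with 0.5 mg/mL G418. Seeded at 7.5×10^3 cells/well with two-fold serial dilutions (top 75 μM), incubated 72 h at 37 °C. Viability by MTS-type Cell Titer 96 Aqueous One reagent; CC50 from % cytotoxicity versus concentration curves.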

| SMILES | CC50 [µM] |
| --- | --- |
| O=c1[nH]c2cc3cccnc3c(Cl)c2nc1Cc1ccccc1 | 65 |

tested on: not listed separately; assay: Cytotoxicity against MDBK cells after 48 to 96 hrs by MTT assay; type: cell-based, Bos taurus; details: cattle
Outline: (§2)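 MDBK seeded at 6×10^5 and BHK at 1×10^6 cells/mL in MEM-Earle's with L-glutamine, 1 mM pyruvate, kanamycin, plus 10% horse serum (MDBK) or 10% FBS (BHK). Cells were grown at 37 °C, 5% CO2 with serial compound dilutions (DMSO stocks diluted in medium). Viability by MTT after 48–96 h. CC50 was taken by linear regression versus untreated controls; three independent determinations.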

| SMILES | CC50 [µM] |
| --- | --- |
| O=c1[nH]c2cc3cccnc3c(Cl)c2nc1Cc1ccccc1 | > 100 |

tested on: Reovirus sp.; assay: Antiviral activity against Reovirus type-1 3651 infected in hamster BHK21 cells assessed as inhibition of virus-induced cytopathogenicity after 3 to 4 days by MTT assay; type: functional, organism-based; details: Reovirus sp., 3651, BHK-21
Outline: (§3)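 Host cells were seeded in 96-well plates at 3×10^4 cells/well (MDBK) or 5×10^4 cells/well (BHK-21) and grown to confluent monolayers overnight. They were infected at m.o.i. 0.01 in maintenance MEM with 0.5% inactivated FBS. Serial compound dilutions were added after 1 h. Viability was read by MTT after 3–4 days at 37 °C. EC50 was taken by linear regression against untreated controls. Mean of three determinations.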

| SMILES | EC50 [µM] |
| --- | --- |
| O=c1[nH]c2cc3cccnc3c(Cl)c2nc1Cc1ccccc1 | > 100 |

tested on: HepG2; assay: Cytotoxicity against human HepG2 cells after 96 hrs by MTT assay; type: functional; details: HepG2, 96 h; outline: as §1

| SMILES | CC50 [µM] |
| --- | --- |
| O=c1[nH]c2cc3cccnc3c(Cl)c2nc1Cc1ccccc1 | 72 |

tested on: not listed separately; assay: Antiviral activity against Vaccinia virus Lister Elstree infected in african green monkey Vero 76 cells assessed as reduction of virus-induced plaque formation after 3 days using crystal violet staining; type: functional, cell-based; details: 72 h

| SMILES | EC50 [µM] |
| --- | --- |
| O=c1[nH]c2cc3cccnc3c(Cl)c2nc1Cc1ccccc1 | > 88 |

tested on: not listed separately; assay: Antiviral activity against Bovine viral diarrhea virus 1-NADL infected in MDBK cells assessed as inhibition of virus-induced cytopathogenicity after 3 to 4 days by MTT assay; type: functional, cell-based; details: Bovine viral diarrhea virus isolates and strains; outline: as §3

| SMILES | EC50 [µM] |
| --- | --- |
| O=c1[nH]c2cc3cccnc3c(Cl)c2nc1Cc1ccccc1 | 2.6 |

tested on: Human alphaherpesvirus 1; assay: Antiviral activity against Human herpesvirus 1 strain KOS infected in african green monkey Vero 76 cells assessed as reduction of virus-induced plaque formation after 3 days using crystal violet staining; type: functional, organism-based; details: Human alphaherpesvirus 1, KOS, 72 h

| SMILES | EC50 [µM] |
| --- | --- |
| O=c1[nH]c2cc3cccnc3c(Cl)c2nc1Cc1ccccc1 | > 88 |

tested on: MCF7; assay: Cytotoxicity against human MCF7 cells after 96 hrs by MTT assay; type: functional; details: MCF7, 96 h; outline: as §1

| SMILES | CC50 [µM] |
| --- | --- |
| O=c1[nH]c2cc3cccnc3c(Cl)c2nc1Cc1ccccc1 | > 100 |

tested on: not listed separately; assay: Cytotoxicity against BHK21 cells after 48 to 96 hrs by MTT assay; type: cell-based, Mesocricetus auratus, BHK-21; details: hamster; outline: as §2

| SMILES | CC50 [µM] |
| --- | --- |
| O=c1[nH]c2cc3cccnc3c(Cl)c2nc1Cc1ccccc1 | > 100 |

tested on: not listed separately; assay: Cytotoxicity against human MT4 cells after 96 hrs by MTT assay; type: cell-based; details: not given
Outline: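 Exponentially growing MT-4 cells seeded at 1×10^5 cells/mL in RPMI-1640 with 10% FBS, penicillin and streptomycin. Incubated with serial compound dilutions at 37 °C, 5% CO2 for 96 h; viability by MTT. CC50 by linear regression relative to untreated controls; mean of three independent determinations.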

| SMILES | CC50 at 96 h [µM] |
| --- | --- |
| O=c1[nH]c2cc3cccnc3c(Cl)c2nc1Cc1ccccc1 | 15 |

tested on: Poliovirus 1; assay: Antiviral activity against Human poliovirus 1 strain Sabin Chat infected in african green monkey Vero 76 cells assessed as virus-induced reduction of plaque formation after 2 days using crystal violet staining; type: functional, cell-based; details: Enterovirus C, 48 h

| SMILES | EC50 [µM] |
| --- | --- |
| O=c1[nH]c2cc3cccnc3c(Cl)c2nc1Cc1ccccc1 | > 88 |

tested on: CCRF-CEM; assay: Cytotoxicity against human CCRF-CEM cells after 96 hrs by MTT assay; type: functional; details: not given; outline: as §1

| SMILES | CC50 [µM] |
| --- | --- |
| O=c1[nH]c2cc3cccnc3c(Cl)c2nc1Cc1ccccc1 | 19 |

tested on: Coxsackievirus B5; assay: Antiviral activity against Human coxsackievirus B5 Ohio-1 infected in african green monkey Vero 76 cells assessed as reduction of virus-induced plaque formation after 3 days using crystal violet staining; type: functional, organism-based; details: Enterovirus B, Ohio-1, Vero, 72 h

| SMILES | EC50 [µM] |
| --- | --- |
| O=c1[nH]c2cc3cccnc3c(Cl)c2nc1Cc1ccccc1 | > 88 |

tested on: not listed separately; assay: Cytotoxicity against african green monkey Vero 76 cells after 48 to 96 hrs by crystal violet staining; type: cell-based; details: chlorocebus sabaeus
Outline: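 Vero-76 cells were seeded at 4×10^5 cells/mL in D-MEM with L-glutamine, kanamycin and 10% FBS, then exposed to serial compound dilutions at 37 °C, 5% CO2 for 48–96 h. Viability was read by crystal violet staining. 50% cytotoxic concentration by linear regression relative to untreated controls; mean of three independent determinations.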

| SMILES | CC50 [µM] |
| --- | --- |
| O=c1[nH]c2cc3cccnc3c(Cl)c2nc1Cc1ccccc1 | 88 |

tested on: not listed separately; assay: Inhibition of Bovine viral diarrhea virus 1-NADL recombinant NS5B Cdelta 21 RNA dependent RNA polymerase expressed in Escherichia coli (DE3) using GTP as substrate preincubated for 30 mins before substrate addition measured after 120 mins by fluorescence assay; details: not given

| SMILES | IC50 [µM] |
| --- | --- |
| O=c1[nH]c2cc3cccnc3c(Cl)c2nc1Cc1ccccc1 | 1.2 |

tested on: SK-MES-1; assay: Cytotoxicity against human SKMES1 cells after 96 hrs by MTT assay; type: functional; details: SK-MES-1, 96 h; outline: as §1

| SMILES | CC50 [µM] |
| --- | --- |
| O=c1[nH]c2cc3cccnc3c(Cl)c2nc1Cc1ccccc1 | > 100 |

tested on: Hepatitis C virus; assay: Antiviral activity against HCV1b infected in human GS4.1 cells assessed as inhibition of virus-induced cytopathogenicity by measuring viral NS4A protein level after 72 hrs by ELISA; type: functional, organism-based, Hepacivirus hominis; details: genotype 1b
Outline: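 GS4.1 cells are Huh-7 cells carrying a genotype 1b subgenomic replicon, kept in 0.5 mg/mL G418. They were seeded at 7.5×10^3 cells/well with two-fold serial dilutions of compound (top 75 μM) and incubated 72 h at 37 °C. Huh-7 cells without the replicon served as negative control. NS4A was measured by cell ELISA with anti-NS4A mAb A-236, peroxidase and o-phenylenediamine, A492. EC50 came from four-parameter sigmoidal fit.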

| SMILES | EC50 [µM] |
| --- | --- |
| O=c1[nH]c2cc3cccnc3c(Cl)c2nc1Cc1ccccc1 | > 65 |

tested on: SK-MEL-28; assay: Cytotoxicity against human SK-MEL-28 cells after 96 hrs by MTT assay; type: functional; details: SK-MEL-28, 96 h; outline: as §1

| SMILES | CC50 [µM] |
| --- | --- |
| O=c1[nH]c2cc3cccnc3c(Cl)c2nc1Cc1ccccc1 | > 100 |

tested on: Yellow fever virus; assay: Antiviral activity against Yellow fever virus 17D Stamaril Pasteur J07B01 infected in hamster BHK21 cells assessed as inhibition of virus-induced cytopathogenicity after 3 to 4 days by MTT assay; type: functional, cell-based; details: Stamaril Pasteur J07B01, BHK-21; outline: as §3

| SMILES | EC50 [µM] |
| --- | --- |
| O=c1[nH]c2cc3cccnc3c(Cl)c2nc1Cc1ccccc1 | > 100 |

tested on: not listed separately; assay: Cytotoxicity against human CRL7065 cells after 96 hrs by MTT assay; type: cell-based, CRL-7065; details: not given
Outline: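 Foreskin fibroblasts seeded at 1×10^5 cells/mL in specific medium with 10% FCS and antibiotics; serial compound dilutions, 37 °C, 5% CO2, 96 h, under conditions allowing untreated controls at least three rounds of multiplication. MTT read-out; concentration reducing proliferation by 50% by linear regression versus untreated controls; three independent determinations.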

| SMILES | CC50 at 96 h [µM] |
| --- | --- |
| O=c1[nH]c2cc3cccnc3c(Cl)c2nc1Cc1ccccc1 | > 100 |

tested on: Vesicular stomatitis Indiana virus; assay: Antiviral activity against clinical isolate Vesicular stomatitis Indiana virus infected in african green monkey Vero 76 cells assessed as reduction of virus-induced plaque formation after 2 days using crystal violet staining; type: functional, organism-based; details: 48 h

| SMILES | EC50 [µM] |
| --- | --- |
| O=c1[nH]c2cc3cccnc3c(Cl)c2nc1Cc1ccccc1 | > 88 |
